Rtt109 Vps75: inhibitors of C. albicans Rtt109/Vps75 HAT, primary screen, biochemical, ThioGlo CoA-SH fluorescence, plate reader; Histone acetyltransferase RTT109 (Candida albicans (strain SC5314 / ATCC MYA-2876)), …; inhibition, % at 34.9 µM; purified Rtt109/Vps75, 4 h; hit rate 0.16% among 330,000;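 active = inhibition of at least 50% in every replicate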
CAL PDZ FP-1: CAL PDZ peptide-binding inhibitors, primary screen, biochemical, fluorescence polarization, Cer-tagged CAL PDZ, HTS. Golgi-associated PDZ and coiled-coil motif-containing protein (Homo sapiens), Q9HD26. purified CAL PDZ, TMR-peptide fluorescence polarization, 1 h. inhibition, % at 20 µM. hit rate 0.02% among 330,000;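 active = highest replicate inhibition of at least 40%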;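 note: plate controls were DMSO neutral control wells for no effect and unlabeled competitor peptide control wells for full effect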
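Assay system – tagged CAL PDZ protein CerCALP, purified · Timing – 1 h at RT · Compound – single point, 20 µM · Measured by – fluorescence polarization from S- and P-plane intensities, G-factor corrected · Evaluation – inhibition from polarization loss · Probe or stimulus – TMR reporter peptide T*-PRC34 · Buffer or medium – pH 7.4 phosphate-saline buffer, reducing agent, detergent, IgG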
CDK5 p35 inh: inhibitors of human CDK5/p35 kinase, primary screen, biochemical, single concentration; AID 488839, 2010; hit rate 0.01% among 330,000; Recombinant CDK5/p35, ADP-Glo luminescence, 60 min; Cyclin-dependent kinase 5 (Homo sapiens) + Cyclin-dependent kinase 5 activator 1 (Homo …; inhibition, % at 10 µM;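 active = highest replicate inhibition of at least 50% and at least 75% of replicates reaching 50%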;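 note: plate controls were DMSO neutral control for no effect and GW8510 at 10 µM for full effect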
Target sequence (Q00535 whole entry, looked up): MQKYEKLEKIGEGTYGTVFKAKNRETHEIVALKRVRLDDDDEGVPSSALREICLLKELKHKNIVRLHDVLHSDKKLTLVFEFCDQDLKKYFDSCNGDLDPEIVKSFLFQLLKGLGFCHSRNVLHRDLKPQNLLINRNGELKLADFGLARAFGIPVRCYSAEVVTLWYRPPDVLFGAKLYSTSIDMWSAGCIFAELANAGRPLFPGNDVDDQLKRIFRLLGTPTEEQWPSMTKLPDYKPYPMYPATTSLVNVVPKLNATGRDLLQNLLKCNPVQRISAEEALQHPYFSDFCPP
Target sequence (Q15078 whole entry, looked up): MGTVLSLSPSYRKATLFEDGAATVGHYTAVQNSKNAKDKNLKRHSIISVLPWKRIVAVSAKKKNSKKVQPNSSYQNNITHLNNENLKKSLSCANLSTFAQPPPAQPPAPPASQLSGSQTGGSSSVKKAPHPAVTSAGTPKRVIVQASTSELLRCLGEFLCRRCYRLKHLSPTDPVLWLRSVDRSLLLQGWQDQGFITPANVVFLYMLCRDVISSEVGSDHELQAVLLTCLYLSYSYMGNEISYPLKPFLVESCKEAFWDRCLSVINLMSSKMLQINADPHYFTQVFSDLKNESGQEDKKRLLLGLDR
CAL PDZ FP-2: untagged CAL PDZ binding inhibitors, primary screen, biochemical, fluorescence polarization, HTS; Golgi-associated PDZ and coiled-coil motif-containing protein (Homo sapiens), Q9HD26; purified CAL PDZ, TMR-peptide fluorescence polarization, 1 h; inhibition, % at 24.9 µM; hit rate 0.92% among 300,000;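 active = mean inhibition of at least 30% with at least half of replicates also reaching 30%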;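 note: 0% = DMSO neutral control and 100% = excess unlabeled competitor peptide PRC23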
Dyrk1A ADPGlo: rat Dyrk1A kinase inhibitors, primary screen, biochemical, single point, plate reader | Dual specificity tyrosine-phosphorylation-regulated kinase 1A (Rattus norvegicus), Q63470 | ADP-Glo luminescence, NFATc1 peptide | inhibition, % at 12.5 µM | hit rate 0.43% among 310,000 | AID 504441, 2011; in the data active = inhibition above about 50%;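 note: plate controls were vehicle with enzyme for no effect and no enzyme for full effect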
dFosB activator: activators of delta FosB homodimer, primary screen, biochemical, fluorescence polarization, TAMRA-CDK5 oligo, single point | activation, % at 25 µM | purified delta FosB; percent of positive-control signal above neutral wells | AID 493131, 2011 | Protein FosB (Mus musculus), P13346 | hit rate 0.99% among 340,000;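 active = mean activation above about 17%, with every replicate also reaching it, limit read from the data, passing the limit was not always enough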
Numbers without * were called inactive; ? = inconclusive; nt = no result given; + = active, no number. A selection: hits, their analogues and other compounds. The true share with any hit is near 2.2%.

SMILES	Rtt109 Vps75	CAL PDZ FP-1	CDK5 p35 inh	CAL PDZ FP-2	Dyrk1A ADPGlo	dFosB activator
CCN(CC)S(=O)(=O)c1ccc2[nH]c(=O)c3ccccc3c2c1	-10	0	-6	-4	nt	2
O=C(CN1CCN(C(=O)c2ccco2)CC1)Nc1ccc(F)cc1F	2	0	0	89*	0	7
Cc1cc(C)nc(CCNC(=O)CC2C(=O)NCCN2Cc2ccc(F)cc2Cl)n1 (stereo not given)	-4	0	-4	60*	-5	-3
CC1Cc2ccccc2N1C(=O)c1ccc(N2CCCC2)c([N+](=O)[O-])c1 (stereo not given)	57*	-3	-1	2	-1	-1
O=C(Cc1ccccc1)Nc1ccc(SC(F)F)cc1	0	-1	1	-4	-7	-4
CCCCn1c(N)c(N(CC)C(=O)c2ccccc2F)c(=O)[nH]c1=O	-2	0	1	33*	-9	8
CN(C)C(=O)/C(=C/c1cn(-c2ccccc2)nc1-c1cccc([N+](=O)[O-])c1)NC(=O)c1ccccc1	2	0	0	-6	7	-3
CN(C(=O)c1cccc(C(F)(F)F)c1)C1CCCc2ccccc21 (stereo not given)	-1	-1	0	52*	0	-3
CCOc1cc2[nH]c(=O)n(CCC(=O)NCCc3ccc(OC)c(OC)c3)c(=O)c2cc1OCC	1	-1	-1	62*	1	1
NS(=O)(=O)c1cccc(NC(=O)COC(=O)CCC2CCCC2)c1	0	0	-1	85*	nt	0
CC(C)c1nc2cc(C(=O)N(C)C3CCOCC3)ccc2o1	-7	-1	-3	43*	-10	-4
COc1ccc(C(=O)C2CCCN(C(=O)c3ccoc3C)C2)cc1F (stereo not given)	-2	nt	0	119*	1	-8
Cc1ccc(C(=O)NCCCNC(=O)Cc2ccccc2)cn1	-11	-2	-1	-1	-3	0
Cc1ccc(S(=O)(=O)N2CCCCC2)c(C)c1NS(C)(=O)=O	-3	1	-1	-4	3	-1
O=C(NCc1cccs1)C1CCCN1S(=O)(=O)c1ccccc1F (stereo not given)	-23	nt	-2	86*	0	4
CN(CC1CCCO1)S(=O)(=O)c1ccc(C(=O)N2CCN(c3ccccc3)CC2)cc1 (stereo not given)	-5	0	1	+	-1	-3
CC(C)N(C(=O)[C@H]1C[C@H](CC(=O)NCCCn2ccnc2)C(=O)N2CCc3c([nH]c4ccc(Cl)cc34)[C@]12C)C(C)C	5	-3	-1	1	nt	-7
CCCCCc1ccc(OCCC[n+]2ccccc2)c(CCCCC)c1	?	-1	0	-8	1	-4
CN(C)CCN(C(=O)c1ccc2ccccc2c1)c1nc2ccc(Br)cc2s1	28	-3	-2	-4	2	15
Cc1ccccc1C(=O)N1CCC(C(=O)Nc2ccc(S(=O)(=O)N3CCCCC3)cc2)CC1	44	-3	1	0	0	-14
O=C(NCCSc1ccccn1)c1ccc(Cl)cc1Cl	1	11	0	33*	0	4
CCCOc1ccc2[nH]c(C(=O)N/N=C/c3cc(OC)c(OC)c(OC)c3)cc2c1	-1	0	-4	-4	1	-1
COc1ccc(/C=N/Nc2cc(C)nc3ccc(OC)cc23)c(OC)c1	7	45*	4	18	-3	-114
O=C(Oc1cccc(/C=N/Nc2nc(N3CCOCC3)nc(N3CCOCC3)n2)c1)c1ccco1	3	-2	0	-4	-3	-18
O=C(NCc1ccc(Cl)cc1)c1ccccc1CCc1ccccc1	52*	-1	1	3	4	-4
SMILES	Rtt109 Vps75	CAL PDZ FP-1	CDK5 p35 inh	CAL PDZ FP-2	Dyrk1A ADPGlo	dFosB activator
O=C(N/N=C/c1cccnc1)c1[nH]ncc1Br	-7	0	2	49*	9	-7
Cc1ccccc1N(CC(=O)N1CCCCCC1)S(C)(=O)=O	-10	-2	-1	3	14	-5
CCCC[C@H]1C2=C3[C@@H](CC(C(=O)OC)=C[C@@H](C(=O)OC)[C@H]3C(C)(C)C2=O)n2c(=O)n(-c3ccccc3)c(=O)n21	7	1	0	-2	4	-5
CN(C(=O)COC(=O)CCC(=O)c1ccccc1)c1c(N)n(Cc2ccccc2)c(=O)[nH]c1=O	1	-2	-6	-3	3	-8
O=C(Nc1ccccc1)c1cccc(NC(=O)c2ccco2)c1	-8	-2	1	-8	nt	-6
COc1ccccc1N(C(=O)c1snc(C(N)=O)c1N)C(C(=O)NC1CCCCC1)c1cccc(OC)c1OC (stereo not given)	53*	-3	-1	-1	-6	-14
COc1cc(/C=N/NC2=NC(C)(C)Cc3ccccc32)cc(OC)c1OC	13	0	1	6	3	-3
O=C(/C=C\Nc1ccccn1)c1ccc(Cl)cc1	62*	-2	-1	-3	2	-13
COc1ccc(S(=O)(=O)NCC2CCCN(Cc3ccc(OC)cc3F)C2)cc1 (stereo not given)	2	0	0	2	1	-3
CC(C)C(=O)N[C@@H]1c2ccccc2CC[C@@H]1O	2	-1	3	-1	-2	5
Cc1ccc(C)c(OCC(O)CN2CCC(CN3C(=O)c4cccc5cccc(c45)C3=O)CC2)c1 (stereo not given)	-4	-2	-1	-4	6	10
Cc1cc(C)c(OCC(=O)Nc2ccc3c(c2)OCO3)cc1C	2	-2	-1	+	0	2
CCOC(=O)C1=C(C)N=c2s/c(=C\c3ccc(OCC(=O)O)cc3)c(=O)n2C1c1ccc(OC(C)C)cc1 (stereo not given)	?	-1	2	-4	-5	-10
CSc1cc(CS(=O)(=O)c2ccccc2)nc(-c2ccccc2)n1	3	-1	-1	79*	nt	4
O=C(N/C(=C/c1ccco1)C(=O)N1CCOCC1)c1ccccc1Br	0	-2	-1	-1	-3	2
CC(=O)Nc1ccc2nc(-c3cccn3C)[nH]c2c1	-2	1	-3	35*	9	1
COc1cc(C(=O)N(C)CCOc2ccccc2)ccc1OCC(=O)Nc1cccc(C(F)(F)F)c1	-8	-2	1	-3	-2	-16

Source: PubChem BioAssay
